Furin inhibitor: blocks human furin protease activity; P09958; purified furin, fluorogenic substrate cleavage; inhibition, % at 20 µM or 30 µM; 220,000 compounds, 0.061% hits; AID 463115; in the data active means inhibition above about 25%
KLK5 inh: blocks human kallikrein 5 protease activity; 210,000 compounds, 0.59% hits; inhibition, % at 5 µM; recombinant hK5, fluorogenic AMC substrate cleavage; Q9Y337;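 active means inhibition of 40% or more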;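 further: 0% = enzyme controls without compound and 100% = no-enzyme blanks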
FXIa inh: factor XIa (human) inhibition | P03951 | inhibition, % at 5 µM | 220,000 compounds, 0.14% hits | purified FXIa, Boc-Glu-Ala-Arg-AMC fluorogenic substrate;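 active means inhibition of at least 40%; inactive means inhibition below 40%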;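 further: fluorescence of freed AMC excited at 355 nm; 0% = enzyme without compound and 100% = no enzyme blank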
Target sequence (P03951 19-387 limits assumed): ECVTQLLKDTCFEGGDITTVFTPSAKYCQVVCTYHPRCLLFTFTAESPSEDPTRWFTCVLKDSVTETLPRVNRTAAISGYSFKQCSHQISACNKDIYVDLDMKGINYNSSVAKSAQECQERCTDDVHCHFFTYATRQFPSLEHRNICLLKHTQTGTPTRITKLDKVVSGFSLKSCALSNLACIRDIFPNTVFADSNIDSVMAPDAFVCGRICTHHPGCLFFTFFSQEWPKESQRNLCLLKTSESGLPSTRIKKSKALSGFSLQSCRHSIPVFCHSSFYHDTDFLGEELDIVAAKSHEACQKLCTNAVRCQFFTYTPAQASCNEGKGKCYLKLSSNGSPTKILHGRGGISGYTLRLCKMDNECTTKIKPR
Target sequence (P03951 388-625 limits assumed): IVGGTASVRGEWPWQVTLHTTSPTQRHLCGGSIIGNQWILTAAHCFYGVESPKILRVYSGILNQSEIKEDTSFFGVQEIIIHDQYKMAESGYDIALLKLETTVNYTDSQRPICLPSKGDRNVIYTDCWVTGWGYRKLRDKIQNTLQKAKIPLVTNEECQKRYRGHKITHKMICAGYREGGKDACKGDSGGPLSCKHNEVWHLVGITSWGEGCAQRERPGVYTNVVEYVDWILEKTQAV
FXIIa inh 1536: blocks human coagulation factor XIIa protease activity; P00748; purified FXIIa, Boc-QGR-AMC fluorogenic substrate, 2 h; inhibition, % at 5 µM; 220,000 compounds, 0.3% hits; AID 800; in the data active means inhibition above about 40%;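 further: 0% = enzyme with no compound and 100% = blank without enzyme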
m-calpain inh: calpain II (pig) inhibition; purified calpain II, fluorogenic peptide substrate, 30 min; inhibition, % at 16 µM; 220,000 compounds, 0.37% hits; AID 1236;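 active means inhibition above about 50%, limit read from the data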
thrombin 1536: thrombin (human) inhibition; P00734; alpha-thrombin, Boc-VPR-AMC fluorogenic substrate cleavage; inhibition, % at 5 µM; 220,000 compounds, 0.26% hits;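 active means inhibition at or above 40%; inactive means inhibition below 40%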;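 further: 0% = enzyme with no compound and 100% = wells without enzyme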
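signal = AMC fluorescence, 355/460 nm | material = human alpha-thrombin enzyme | control set = enzyme without compound as high, wells lacking enzyme as low | times = reaction at room temperature | read-out basis = percent inhibition scaled between no-compound controls and no-enzyme blanks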
An asterisk follows results filed as active; . = no result given. The list is not random: actives were taken first. Their share in the collection is about 1.4%.

SMILES | Furin inhibitor | KLK5 inh | FXIa inh | FXIIa inh 1536 | m-calpain inh | thrombin 1536
CC(=O)Nc1ccc(CN2CCC(CO)(CCOc3ccccc3)CC2)cc1 | -22 | 19 | 3 | 5 | 0 | -1
CCCCNCCOCCOc1ccccc1-c1ccccc1 | -29 | -8 | 3 | 8 | -15 | 0
Cc1cc(-c2ccco2)n(CC(=O)O)n1 | -16 | 115* | -4 | -3 | 13 | -1
COc1cccc(C(=O)N2CCSC2=S)c1 | -7 | 48* | 15 | 9 | -1 | 6
CSc1nc(SCC(=O)O)c2sc3nc(-c4ccccc4)c4c(c3c2n1)CCC4 | -10 | 2 | 4 | 12 | 90* | -3
CCOc1ccc(C(=O)Nc2ccccc2-c2ccccc2)cc1Cl | -24 | 6 | 2 | 14 | -14 | -3
COc1cc(/C=N/n2c(-c3cc(C)[nH]n3)n[nH]c2=S)cc(OC)c1OC | -2 | 58* | -8 | -1 | 22 | -9
CCCc1nc2c(=O)[nH]c3ccccc3c2o1 | -21 | 44* | 5 | 16 | 12 | 18
NC(=O)c1ccccc1N/C=C/C(=O)c1ccc(F)cc1 | 27* | -11 | 3 | 9 | -16 | 5
O=C(NNc1cc(Cl)ccc1Cl)c1c(F)cccc1Cl | -8 | 35 | 32 | 42* | 13 | 8
COc1cccc(CNc2ccc([N+](=O)[O-])c(NCC(=O)O)n2)c1 | 0 | -5 | -1 | 10 | 89* | 5
CC(=O)c1c(C)[nH]c(C(=O)OC(C)C(=O)Nc2cc(S(=O)(=O)N3CCCCC3)ccc2Cl)c1C (stereo unspecified) | -6 | -16 | -5 | 9 | -11 | -11
CCn1c(O)c(N=NC(=O)C2C(=O)NCC2c2ccccc2)c2ccccc21 (stereo unspecified) | -3 | -9 | -1 | 7 | 2 | -10
CCCOc1ccc(OCCNC2CCCC2)cc1 | -17 | 74* | 38 | 9 | 18 | 23
CCN1/C(=C/c2ccc3cccc(C)c3[n+]2CC)Sc2ccccc21 | -16 | 51* | 13 | 28 | 46 | 40
CC(=O)c1ccc(O)c(CSC2=NCCS2)c1 | -5 | 34 | 27 | 26 | 29 | 67*
CC(C1CC2CCC1C2)N1CC(O)=C(c2nc3ccccc3[nH]2)C1=N (stereo unspecified) | 1 | 27 | 27 | 49* | 28 | 4
CCN(CC)CCNC(=O)c1ccc(NC(=O)c2cccc(S(=O)(=O)Nc3ccc(C)cc3)c2)cc1 | -21 | 20 | 101* | 22 | 0 | 15
Cc1nc(SCC(=O)NC(=O)NC(C)(C)C)nc(C)c1C | -24 | 2 | 1 | 6 | -3 | 1
Cc1ccc(NC(=O)CN(C)c2ccc(S(=O)(=O)N3CCN(C)CC3)cn2)cc1 | -5 | -6 | 5 | -4 | 6 | 2
CCC(C)NC(=O)C1CCCN1S(=O)(=O)c1ccc(Cl)cc1 (stereo unspecified) | -13 | 3 | 5 | 14 | 20 | 8
O=C(Nc1cccc(S(=O)(=O)N2CCCCC2)c1)C1CC(=O)N(Cc2ccco2)C1 (stereo unspecified) | -13 | 0 | 3 | 7 | -29 | .
Brc1cccc(/C=N/Nc2nn[nH]n2)c1 | -3 | 40 | 102* | 43* | 17 | 18
O=S(=O)(Cc1ccccc1)NCC1CCCN(Cc2ccc3nonc3c2)C1 (stereo unspecified) | -30 | 3 | -3 | 5 | 0 | -5
COc1ccc(NC(=O)Nc2nnc(-c3ccncc3)s2)cc1 | -33 | -2 | -7 | 9 | 7 | -24
SMILES | Furin inhibitor | KLK5 inh | FXIa inh | FXIIa inh 1536 | m-calpain inh | thrombin 1536
C#CCOCCOCCOCCNc1nc(N2CCN(C(=O)[C@H](CCC(=O)O)n3cc(C(N)CC(C)C)nn3)CC2)nc(N2CCN(C(=O)[C@H](Cc3cc4ccccc4[nH]3)n3cc(C(N)[C@H](C)CC)nn3)CC2)n1 (stereo partly specified) | -21 | -3 | -1 | 5 | -43 | -4
O=C(NCc1ccco1)C1CCN(C(=O)c2cc3sccc3n2Cc2ccc(Cl)cc2)CC1 | -20 | 1 | -2 | 13 | 57* | 5
Cc1ccc(S(=O)(=O)n2nc(-c3cccnc3)nc2N)cc1 | -17 | -12 | 8 | 18 | -5 | 4
O=C(CCCCCCCCN1C(=O)c2ccccc2C1=O)N1CCOCC1 | -8 | 2 | 2 | 4 | 14 | 2
O=C(NCc1ccc(C(F)(F)F)cc1)C12CN(Cc3ccccc3)CC1C(c1cccc([N+](=O)[O-])c1)=NO2 (stereo unspecified) | -8 | 42* | 8 | 9 | -108 | 17
COc1ccc(N2CCN(C(=O)c3ccc4c(c3)[nH]c(=S)n3c5ccccc5nc43)CC2)cc1 | -8 | -2 | -3 | 0 | -205 | -14
O=C(NCc1ccco1)c1scc2c1OCCO2 | -10 | 6 | 14 | 43* | 16 | 0
O=C(c1ccc(Cl)cc1)c1oc2ccccc2c1CS(=O)(=O)c1ccccc1 | -11 | -17 | -1 | 8 | 60* | -2
CC(=O)c1ccc2c(c1)Nc1ccccc1S2 | -21 | 15 | -5 | 1 | 7 | -3
O=C(CNCC1CCCCC1)Nc1ccc(OC(F)(F)F)cc1 | -32 | 1 | 2 | 4 | -7 | -3
CCCC(=O)n1nc(-c2cccnc2)nc1NCc1cccs1 | -16 | . | 7 | 13 | 11 | 100*
Cc1ccc(-c2nnn(CC(=O)N(CCN3CCOCC3)C(C(=O)NC(C)(C)C)c3ccco3)n2)cc1 (stereo unspecified) | -26 | 0 | -4 | 6 | -5 | -1
COc1ccc(C(C)=O)c2c(O)cccc12 | -16 | -15 | -17 | -3 | 68* | 7
COC(=O)c1ccc(NC(=O)CCNS(=O)(=O)c2cccc3nonc23)cc1 | -10 | -3 | -2 | 8 | -9 | -5
CCCN(CC1CC1)C(=S)NC(=O)C1CC1 | -24 | 8 | -2 | 6 | 11 | -7
O=C(NCCNC(=O)c1cc(OCC(F)(F)F)ccc1OCC(F)(F)F)Nc1ccc(OC(F)(F)F)cc1 | -12 | 49* | 8 | 18 | -6 | 3
CCn1c(SCc2ccc(F)cc2)nnc1C1CCN(S(=O)(=O)c2ccc(OC)cc2)CC1 | -10 | -2 | -5 | 10 | 59* | 8
CCOc1ccc(OCCNC2CCCC2)cc1 | -18 | -10 | 6 | 17 | -2 | 6
NS(=O)(=O)c1ccc(CNC(=O)c2cc(-c3cccs3)nc3ccccc23)cc1 | -28 | 2 | -2 | 3 | -265 | 0
Cc1cc(C(=O)O)ccc1-n1c(C)cc(/C=C(/C#N)C(=O)Nc2ccccc2)c1C | -13 | . | 4 | 12 | 59* | -2
O=C(CC1CC2CCC1C2)OCC(=O)c1c[nH]c2ccccc12 (stereo unspecified) | -10 | 23 | -2 | 14 | 79* | 5
O=C(c1ccc(N2CCCC2=O)cc1)N1CCCCCC1 | -20 | -12 | 32 | 57* | 84* | -7
COc1cc(N/C=C(\C(C)=O)c2ccccc2)cc(OC)c1 | -8 | -17 | -7 | 3 | 65* | 8
C=CCOC(=O)c1c(C)nc2cc3c(cc2c1C)OCO3 | -20 | 44* | 2 | 8 | 2 | 16
O=C(Cc1cccs1)Nc1nnc(Cc2ccccc2)s1 | -25 | -83 | 3 | 4 | -61 | -1
CCCSCCCNC(=O)CC1Oc2ccccc2NC1=O (stereo unspecified) | -23 | -19 | -1 | 9 | -12 | -7
